Test results: PubChem BioAssay
Results filed as inconclusive are left out.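 How the source made its calls, unless noted: active means inhibition over a set limit, the all-compound mean plus 3 SD, in both replicate runs; inconclusive means over that limit in just one replicate run; inactive means at or under that limit in both runs.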

Legend:
[1] = S. cerevisiae growth inhibition in permissive medium (OD615), pilot counter-assay for S. cerevisiae lifespan shortening project, permissive growth control (AID 705;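 active means growth inhibition above 25% in both replicates, a cutoff set 3 SD above the mean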); conditions: OD615, 24 h, at 10 µM, active compounds read high
Method in brief: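 System: engineered DeaD yeast; Medium: permissive raffinose/galactose medium; Compound dosing: 10 µM single dose, 0.25% DMSO; Incubation: 4 h cell pre-growth, 24 h exposure at 30 °C; Technique: OD at 615 nm; Evaluation: growth inhibition from lowered OD615 after 24 h.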

[2] = S. cerevisiae growth inhibition in restrictive medium, OD615, pilot screen, restrictive growth control, yeast lifespan reduction project (AID 706;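 active means growth inhibition above a set limit, 3 SD over mean compound inhibition, in both replicates, cut at about 43% in these data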;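 further: modified DeaD lifespan yeast strain shifted to restrictive glucose medium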); conditions: OD615, 48 h, at 10 µM, active compounds read high
Method in brief: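 Material: modified S. cerevisiae; buffer or medium: CSMM-D glucose medium; doses: one concentration, 10 µM final, 0.25% DMSO; incubation: 48 h compound exposure at 30 °C; detection: optical density at 615 nm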

[3] = doxorubicin toxicity protection in MRP-1 cells – H69AR cells, CellTiter-Glo, duplicate, MRP-1 activator project, pilot screen (AID 807;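 active means viability increase at or above a cutoff of the median across tested compounds plus 3 SD, cut at about 8.5% in these data, passing the limit was not always enough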;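 further: compound pretreatment 18-22 h then 72 h combined with doxorubicin; 0% = doxorubicin alone and 100% = vehicle without doxorubicin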); conditions: H69AR viability with doxorubicin, CellTiter-Glo luminescence; at 10 µM; active compounds read high
[4] = viability of HCT116 without oncogenic beta-catenin – human colon tumor cells, pilot screen (AID 823;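 active means cell viability at or below a set limit in both duplicate runs, the limit being the all-compound median minus 4 SD, cut at about 23% in these data, passing the limit was not always enough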;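 further: 0% = wells killed by 20 µM Hyamine and 100% = untreated DMSO cell wells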); conditions: HCT116 beta-catenin knockout viability, CellTiter-Glo, 60 h; at 10 µM; active compounds read low
[5] = viability of PTEN-null HCT116 cells – cell-based, HCT116 clonal line, CellTiter-Glo, pilot screen (AID 824;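 active means viability at or below 27.92% in each of two runs, the all-compound median minus 4 SD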;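 further: 0% = 20 µM Hyamine control and 100% = vehicle cell control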); conditions: HCT116 PTEN-deleted viability, 60 h, at 10 µM, active compounds read low
[6] = RAM pathway blockade in budding yeast – dse1pr::URA3 reporter, 5-FOA selection, pilot screen (AID 869);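 further: 0% = DMSO wells with no growth and 100% = 10 µM 1-NA-PP1 with full growth; RAM network block rescues cells from 5-FOA so hits raise OD615 growth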; conditions: S. cerevisiae dse1pr::URA3 5-FOA growth, OD615, 2 d; at 10 µM; active compounds read high; strain carries analog-sensitive mutant Cbk1 kinase
[7] = RAM signaling pathway blockade in yeast – S. cerevisiae, Pdr1DBD-CYC8 efflux-inhibited sensitized strain, primary screen (AID 1298;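 active means RAM network inhibition above 8.4% in each of two replicates, 3 SD over the compound average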;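 further: 0% = DMSO untreated cells without growth and 100% = 10 µM 1-NA-PP1 full growth; higher means more yeast growth rescued from 5-FOA killing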); conditions: S. cerevisiae cbk1-as DSE1-URA3 strain, 5-FOA growth OD615, 2 d; at 50 µM; active compounds read high

CCOC(=O)c1cc(-c2ccc(C)o2)nn1CCC#N
inactive: growth inhibition [1] -6.98% | growth inhibition [2] 4.24% | viability increase [3] 0.21% | viability [4] 101% | viability [5] 102% | inhibition [6] 0.86% | RAM network inhibition [7] 3.69%

CN(Cc1ccccc1)C(=O)CCn1c(=O)oc2ccccc21
inactive: growth inhibition [1] 2.31% | growth inhibition [2] -0.265% | viability increase [3] -1.33% | viability [4] 101% | viability [5] 99.2% | inhibition [6] 1.41% | RAM network inhibition [7] 1.99%

O=C1c2ccccc2C(Nc2ccc3c(c2)OCO3)N1Cc1ccco1 (stereo not given)
inactive: growth inhibition [1] 5.28% | growth inhibition [2] -10.7% | viability increase [3] -4.48% | viability [4] 78% | viability [5] 73.3% | inhibition [6] 1.98% | RAM network inhibition [7] 2.26%

CC1CCN(c2nc3c(c(=O)[nH]c(=O)n3C)n2Cc2ccccc2Cl)CC1
inactive: growth inhibition [1] -10.2% | growth inhibition [2] -20.9% | viability increase [3] -6.47% | viability [4] 87.6% | viability [5] 72% | inhibition [6] 2.75% | RAM network inhibition [7] 9.67%

COc1cccc(C(=O)NCc2cn3ccsc3n2)c1
inactive: growth inhibition [1] -16.9% | growth inhibition [2] 4.09% | viability increase [3] -1.05% | viability [4] 110% | viability [5] 92.4% | inhibition [6] 2.06% | RAM network inhibition [7] 3.48%

COc1ccc(C(=O)NCC23C=CC(O2)C2C(=O)N(Cc4ccccc4)C(=O)C23)cc1 (stereo not given)
inactive: growth inhibition [1] -5.3% | growth inhibition [2] 13.4% | viability increase [3] -0.77% | viability [4] 85.1% | viability [5] 88.8% | inhibition [6] 2.19% | RAM network inhibition [7] 3.67%

COc1ccc(C(=O)NCCSCc2ccco2)cc1OC
inactive: growth inhibition [1] -9.5% | growth inhibition [2] 5.73% | viability increase [3] -4.86% | viability [4] 98.2% | viability [5] 95.6% | inhibition [6] 1% | RAM network inhibition [7] 5.47%

CCN(CC)S(=O)(=O)c1ccc(C2CNC(=O)C2)cc1 (stereo not given)
inactive: growth inhibition [1] -6.66% | growth inhibition [2] -3.95% | viability increase [3] 1.75% | viability [4] 106% | viability [5] 102% | inhibition [6] 1.48% | RAM network inhibition [7] -0.31%

COC(=O)c1ccccc1NC(=O)c1cc(C2CC2)on1
inactive: growth inhibition [1] -8.38% | growth inhibition [2] 4.01% | viability increase [3] -3.29% | viability [4] 91.5% | viability [5] 90.8% | inhibition [6] 1.4% | RAM network inhibition [7] 5.95%

COc1ccc(Cl)cc1C(=O)NCC(c1ccco1)N1CCCC1 (stereo not given)
inactive: growth inhibition [1] -8.88% | growth inhibition [2] -4.32% | viability increase [3] -3.47% | viability [4] 81% | viability [5] 80.7% | inhibition [6] 2.23% | RAM network inhibition [7] 10.1%

CCOc1cc(/C=N/O)cc(Br)c1OC
inactive: growth inhibition [1] -1.28% | growth inhibition [2] -18.2% | viability increase [3] -3.13% | viability [4] 106% | viability [5] 97.1% | inhibition [6] 1.22% | RAM network inhibition [7] 5.14%

C=C(C)CSC1=C(C#N)C(c2ccccc2)CC(=O)N1 (stereo not given)
inactive: growth inhibition [1] -13.1% | growth inhibition [2] -8.52% | viability increase [3] -2.09% | viability [4] 86.6% | viability [5] 84.1% | inhibition [6] 0.55% | RAM network inhibition [7] 4.86%

CC(C)(C)c1ccc(OCC(=O)N2CCN(C=O)CC2)cc1
inactive: growth inhibition [1] -6.68% | growth inhibition [2] -10.2% | viability increase [3] -2.64% | viability [4] 98.1% | viability [5] 100% | inhibition [6] 1.25% | RAM network inhibition [7] 0.67%

CCCCCSc1nnc2c(n1)OC(C)N(C(C)=O)c1ccccc1-2 (stereo not given)
inactive: growth inhibition [1] -10.3% | growth inhibition [2] -6.29% | viability increase [3] -4.28% | viability [4] 82.8% | viability [5] 86.5% | inhibition [6] 1.47% | RAM network inhibition [7] 2.22%

Cc1nnc(NC(=O)c2oc3cc(C)c(C)cc3c2C)s1
inactive: growth inhibition [1] -3.77% | growth inhibition [2] -4.99% | viability increase [3] -0.05% | viability [4] 105% | viability [5] 99.8% | inhibition [6] 1.64% | RAM network inhibition [7] 5.7%
